Assay results from ChEMBL document CHEMBL1132194, “Synthesis and dopamine receptor modulating activity of novel peptidomimetics of L-prolyl-L-leucyl-glycinamide featuring alpha,alpha-disubstituted amino acids” (1999).
Where a SMILES comes first, the peptide text is derived from it. [ ]: non-standard residue; d: D form. Ac6c = NC1(C(=O)O)CCCCC1; Ac5c = NC1(C(=O)O)CCCC1; Deg = CCC(N)(CC)C(=O)O; Ac3c = NC1(C(=O)O)CC1

Key:
Format in all cases: functional
Rattus norvegicus [1] = experiment: Effect (PLG inhibitor) on apomorphine-Induced rotational behavior in rats at a dose of 10.0 ug/Kg
Summary of the method: (§1)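 Rats carrying unilateral 6-hydroxydopamine lesions of the substantia nigra; test compound given ip, then apomorphine 0.25 mg/kg ip. Contralateral rotations counted over 10 min and expressed as percentage change from control rotational response; n = 5 per group; significance versus respective control group (p < 0.05, p < 0.01).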

Rattus norvegicus [2] = experiment: Effect (PLG inhibitor) on apomorphine-Induced rotational behavior in rats at a dose of 1.0 ug/Kg; summary of the method: as §1
Rattus norvegicus [3] = experiment: Effect (PLG inhibitor) on apomorphine-Induced rotational behavior in rats at a dose of 0.10 ug/Kg; summary of the method: as §1
Rattus norvegicus [4] = experiment: Effect (PLG inhibitor) on apomorphine-Induced rotational behavior in rats at a dose of 0.01 ug/Kg; summary of the method: as §1

SMILES: NC(=O)CN1CC[C@@H](NC(=O)[C@@H]2CCCN2)C1=O
- Change (Rattus norvegicus [1]): 191%
- Change (Rattus norvegicus [2]): 75%
- Change (Rattus norvegicus [3]): 20%

SMILES: NC(=O)C1(N2CC[C@@H](NC(=O)[C@@H]3CCCN3)C2=O)CCCCC1
- Change (Rattus norvegicus [1]): -2%
- Change (Rattus norvegicus [2]): 19%
- Change (Rattus norvegicus [4]): 7%
- Change (Rattus norvegicus [3]): 1%

SMILES: CCC(CC)(C(N)=O)N1CC[C@@H](NC(=O)[C@@H]2CCCN2)C1=O
- Change (Rattus norvegicus [1]): 8%
- Change (Rattus norvegicus [2]): 17%
- Change (Rattus norvegicus [4]): 2%
- Change (Rattus norvegicus [3]): -3%

SMILES: NC(=O)C1(N2CC[C@@H](NC(=O)[C@@H]3CCCN3)C2=O)CCCC1
- Change (Rattus norvegicus [1]): -4%
- Change (Rattus norvegicus [2]): 19%
- Change (Rattus norvegicus [4]): 4%
- Change (Rattus norvegicus [3]): -5%

SMILES: NC(=O)C1(N2CC[C@@H](NC(=O)[C@@H]3CCCN3)C2=O)CC1
- Change (Rattus norvegicus [1]): 4%
- Change (Rattus norvegicus [2]): -8%
- Change (Rattus norvegicus [4]): -6%
- Change (Rattus norvegicus [3]): 10%

SMILES: CC(C)C[C@H](NC(=O)[C@@H]1CCCN1)C(=O)NC1(C(N)=O)CC1 (H-Pro-Leu-[Ac3c]-NH2)
- Change (Rattus norvegicus [1]): -7%
- Change (Rattus norvegicus [2]): 8%
- Change (Rattus norvegicus [4]): 15%
- Change (Rattus norvegicus [3]): 18%

SMILES: CC(C)C[C@H](NC(=O)[C@@H]1CCCN1)C(=O)NC1(C(N)=O)CCCC1 (H-Pro-Leu-[Ac5c]-NH2)
- Change (Rattus norvegicus [1]): -26%
- Change (Rattus norvegicus [2]): 5%
- Change (Rattus norvegicus [4]): -15%
- Change (Rattus norvegicus [3]): -1%

SMILES: CC(C)C[C@H](NC(=O)[C@@H]1CCCN1)C(=O)NC1(C(N)=O)CCCCC1 (H-Pro-Leu-[Ac6c]-NH2)
- Change (Rattus norvegicus [1]): -25%
- Change (Rattus norvegicus [2]): -2%
- Change (Rattus norvegicus [4]): -2%
- Change (Rattus norvegicus [3]): 14%

SMILES: CCC(CC)(NC(=O)[C@H](CC(C)C)NC(=O)[C@@H]1CCCN1)C(N)=O (H-Pro-Leu-[Deg]-NH2)
- Change (Rattus norvegicus [1]): 1%
- Change (Rattus norvegicus [2]): 56%
- Change (Rattus norvegicus [4]): 6%
- Change (Rattus norvegicus [3]): 31%
